Paper PMC9233141 (ChemMedChem, 2022)

Columns and labels:
PKN3 [1] = target: T1, PKN3 (Homo sapiens, UniProt Q6P5Z2); assay: split-luciferase binding assay
NLK = conditions: read-out: Kd NLK; DiscoverX KinomeSCAN, prior annotation of PKIS2; cited from earlier work
ACVR1 = conditions: read-out: ACVR1 Kd; DiscoverX profiling; cited from earlier work
[2] = system: kinases in lysates of SUM159 cells; assay: MIB-MS kinome profiling; format: binding; conditions: 1 μM; for kinases on which activity was detected: threshold 5-fold change
human kinome = conditions: at 1 μM, across the human kinome; cited from earlier work
PKN3 [3] = target: T1, PKN3; assay: PKN3 NanoBRET in-cell target engagement; format: cell-based
Summary of the method: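 Full-length PKN3 with N-terminal NanoLuc (Gly-Ser-Ser-Gly linker) transiently expressed in HEK-293 cells for 20-30 hr at 37°C/5% CO2. Cells in Opti-MEM at 2 x 10^4/well are equilibrated 2 h with tracer K-5 (1000 nM final) and test compound. NanoBRET substrate and extracellular NanoLuc inhibitor are added, and donor/acceptor luminescence is read. IC50 comes from a variable-slope fit, normalised to controls when needed.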

GAK [4] = conditions: read-out: GAK activity in cells IC50; GAK NanoBRET; cited from earlier work
GAK [5] = assay: GAK NanoBRET; format: cell-based; conditions: NanoBRET GAK vs PKN3
GAK [6] = assay: GAK FRET binding; conditions: compared to 14
[7] = PKN3 IC50, SLCA assay (n=2), 8-point dose response

T1 sequence (Q6P5Z2 whole entry): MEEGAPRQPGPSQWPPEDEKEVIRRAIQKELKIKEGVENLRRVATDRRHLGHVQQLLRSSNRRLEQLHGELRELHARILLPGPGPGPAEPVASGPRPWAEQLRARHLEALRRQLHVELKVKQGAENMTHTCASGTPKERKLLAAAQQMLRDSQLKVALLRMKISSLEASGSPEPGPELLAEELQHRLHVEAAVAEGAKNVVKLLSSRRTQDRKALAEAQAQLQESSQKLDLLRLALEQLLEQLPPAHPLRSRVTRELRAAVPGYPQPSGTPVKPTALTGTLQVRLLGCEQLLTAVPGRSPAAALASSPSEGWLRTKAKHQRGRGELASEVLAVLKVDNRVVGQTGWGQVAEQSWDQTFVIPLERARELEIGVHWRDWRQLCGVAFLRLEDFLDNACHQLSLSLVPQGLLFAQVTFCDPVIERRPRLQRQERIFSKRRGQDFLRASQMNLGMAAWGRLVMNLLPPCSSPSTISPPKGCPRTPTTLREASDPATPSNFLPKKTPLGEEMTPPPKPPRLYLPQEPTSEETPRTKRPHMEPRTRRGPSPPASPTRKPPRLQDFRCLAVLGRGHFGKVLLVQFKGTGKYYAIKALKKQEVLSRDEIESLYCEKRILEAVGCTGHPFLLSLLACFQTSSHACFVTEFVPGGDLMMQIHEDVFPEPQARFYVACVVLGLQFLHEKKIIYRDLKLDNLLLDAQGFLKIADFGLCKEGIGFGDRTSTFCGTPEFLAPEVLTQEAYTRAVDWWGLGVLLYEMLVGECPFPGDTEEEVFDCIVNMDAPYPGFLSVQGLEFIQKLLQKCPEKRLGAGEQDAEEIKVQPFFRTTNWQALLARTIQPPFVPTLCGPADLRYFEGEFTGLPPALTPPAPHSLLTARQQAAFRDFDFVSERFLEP

Work on `COc1cc2nccc(Oc3ccc(NC(=O)C4(C(=O)Nc5ccc(F)cc5)CC4)cc3)c2cc1OC` [Cabozantinib] yielded an IC50 (PKN3 [1]; [7]) of 42000 nM.
For `COc1cc(Nc2ccnc3ccc(C(F)(F)F)cc23)cc(OC)c1OC` [Compound 2], the Kd (NLK) is given as < 1000 nM, the Kd (ACVR1) is given as 220 nM and the kinome profile [2] is given as “narrow spectrum”. For the same compound, the “kinases on which activity was detected” value [2] was “GAK and RIPK2”.
In the case of `COc1cc(Nc2ccnc3cc(-c4ccncc4)ccc23)cc(OC)c1OC` [Compound 3], the “number of kinases inhibited >90%” value (human kinome) is listed as > 18 kinases and the IC50 (PKN3 [1]; PKN3 IC50, SLCA assay) is listed as 9 nM.
In the case of `COc1cc(Nc2ccnc3cc(I)ccc23)cc(OC)c1OC` [Compound 16, 7-iodo-N-(3,4,5-trimethoxyphenyl)quinolin-4-amine], the IC50 (PKN3 [3]) is listed as 1300 nM, the “drop off in activity from cell free SLCA assay to NanoBRET” value (PKN3 [3]; PKN3) is listed as ~100 fold and the IC50 (GAK [4]) is listed as 74 nM. For the same compound, the “more potent on GAK than PKN3 in cells” value (GAK [5]) was 17 fold, the “decrease in GAK activity” value (GAK [6]) was 3 fold and the kinome profile [2] was “narrow spectrum”. The “kinases on which activity was detected” value [2] was “PKN3, NLK, GAK, AVCR1 and RIPK2”.
In the case of `CS(=O)(=O)CCNCc1ccc(-c2ccc3ncnc(Nc4ccc(OCc5cccc(F)c5)c(Cl)c4)c3c2)o1` [Lapatinib], the IC50 (PKN3 [1]; [7]) is reported as 5900 nM and the “PKN3 binding, in words” value (PKN3 [1]; SLCA assay) is reported as “moderate activity”.
Work on `CNC(=O)CN1CCC(Oc2cc3c(Nc4cccc(Cl)c4F)ncnc3cc2OC)CC1` [Sapitinib] yielded an IC50 (PKN3 [1]; [7]) of 44000 nM.
Work on `COc1cc2c(Nc3ccc(Cl)c(Cl)c3F)ncnc2cc1OC[C@@H]1C[C@@H]2CN(C)C[C@@H]2C1` [Tesevatinib] yielded an IC50 (PKN3 [1]; [7]) of 240 nM.
In the case of `COc1cc2c(Nc3ccc(Br)cc3F)ncnc2cc1OCC1CCN(C)CC1` [Vandetanib], the IC50 (PKN3 [1]; [7]) is reported as 540 nM.
